Data reported in the RNAGym collection of RNA variant scans (doi:10.1101/gad.245936.114).
Fewer inactive variants are shown than the library holds.

B1: tRNA (parent)
chain: CUCUCGGUAGCCAAGUUGGUUUAAGGCGCAAGACUUUAAUUUAUCACUACGAAAUCUUGAGAUCGGGCGUUCGACUCGCCCCCGGGAGAUUUUUUCCUCGAGCAA

Variants of: B1
Assay: nonsense suppression (GFP-seq) (ratio to wild type); higher = more function; SUP4oc tRNA, yeast GFP reporter sort-seq
In short: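 Yeast carrying genome-integrated SUP4oc tRNA variants from a library with ~3% random mutations were grown in raffinose/galactose medium with 80 mg/L adenine. Each strain also carried a galactose-driven GFP ochre reporter and RFP. Cells were sorted into GFP/RFP bins, and each bin was Illumina-sequenced (phred ≥30). Nonsense suppression (GFPSEQ) is the bin median GFP/RFP, weighted by each variant's estimated cell share per bin, relative to wild-type SUP4oc; variants needed ≥100 reads and ≥30 cells.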
For C80U G85A, the nonsense suppression was 0.733.
G84A G88U showed a nonsense suppression of no more than 0.026.
Variant G78C G84U has a nonsense suppression of 0.0271.
A74U G84C gave a nonsense suppression of no more than 0.026.
In the case of U70G C82G, the nonsense suppression is reported as no more than 0.026.
For C82A C83U, the nonsense suppression was no more than 0.026.
For C80U A87U, the nonsense suppression was 0.035.
C75U U76G gave a nonsense suppression of 0.172.
In the case of C81U G84A, the nonsense suppression is reported as 0.0642.
C81U G84U showed a nonsense suppression of 0.065.
In the case of U76C G78U, the nonsense suppression is reported as 0.0507.
U76C G78C showed a nonsense suppression of 0.118.
For U76C G78A, the nonsense suppression was 0.0382.
With U70A C83U the nonsense suppression was 0.0439.
Work on C83U G84U yielded a nonsense suppression of 0.027.
Variant G84A A87G has a nonsense suppression of 0.157.
C82A G84U gave a nonsense suppression of no more than 0.026.
G85A showed a nonsense suppression of 0.982.
Work on G85U yielded a nonsense suppression of 1.12.
Work on G85C yielded a nonsense suppression of 0.163.
With C72U G73C C79G the nonsense suppression was no more than 0.026.
Work on C72U C81A yielded a nonsense suppression of no more than 0.026.
C81G A87G gave a nonsense suppression of 0.0415.
With G78C A89U the nonsense suppression was no more than 0.026.
Variant C82A A87U has a nonsense suppression of no more than 0.026.
In the case of G85C A89C, the nonsense suppression is reported as no more than 0.026.
Variant G73A G85A has a nonsense suppression of 1.03.
With G73A G85U the nonsense suppression was 0.285.
In the case of C81A G85U, the nonsense suppression is reported as no more than 0.026.
For C75A G78C, the nonsense suppression was 1.
In the case of C75A G78A, the nonsense suppression is reported as 0.698.
C80G G84A showed a nonsense suppression of no more than 0.026.
In the case of U76A C82U, the nonsense suppression is reported as no more than 0.026.
With U70A U76G the nonsense suppression was 0.183.
With G73A the nonsense suppression was 1.12.
A74G G78C G86C gave a nonsense suppression of no more than 0.026.
For A74C C79U, the nonsense suppression was 0.037.
With G78A the nonsense suppression was 0.775.
Variant G78U has a nonsense suppression of 0.63.
Variant G78C has a nonsense suppression of 0.202.
With A74G G78C the nonsense suppression was 0.0343.
A74G G78U gave a nonsense suppression of 0.0279.
U76A A87G showed a nonsense suppression of 0.0534.
In the case of U76A C77A, the nonsense suppression is reported as no more than 0.026.
With U71C C77G G84A the nonsense suppression was no more than 0.026.
In the case of G78A G88C, the nonsense suppression is reported as 0.0845.
In the case of C82A G85U, the nonsense suppression is reported as 0.0445.
For C75A C79U, the nonsense suppression was 1.21.
Variant C75G G85U has a nonsense suppression of 1.12.
In the case of C75G G85C, the nonsense suppression is reported as 0.191.
With C75U G85A the nonsense suppression was 1.06.
For C75U G85U, the nonsense suppression was 1.12.
With C81U A87G the nonsense suppression was 0.239.
Work on C72G G78A yielded a nonsense suppression of 0.0282.
For U70C G86A, the nonsense suppression was no more than 0.026.
In the case of G78A C82A, the nonsense suppression is reported as 0.0338.
G78A C82G showed a nonsense suppression of 0.0423.
For C82U G85A, the nonsense suppression was 0.99.
Work on C80U G88A yielded a nonsense suppression of 0.0263.
For G78U C82U, the nonsense suppression was 0.105.
Variant G73A G88U has a nonsense suppression of 0.0757.
In the case of G73A G88A, the nonsense suppression is reported as 0.0281.
In the case of C79A C83A, the nonsense suppression is reported as no more than 0.026.
Variant U71G C77A C79U A87U has a nonsense suppression of no more than 0.026.
Variant C75A C80U has a nonsense suppression of 1.01.
C75A C80G gave a nonsense suppression of no more than 0.026.
Work on G85A G88C yielded a nonsense suppression of no more than 0.026.
In the case of G85A A87G, the nonsense suppression is reported as 1.18.
G85A A87U showed a nonsense suppression of 0.19.
For G78A A87C, the nonsense suppression was 0.032.
Variant G78A A87U has a nonsense suppression of 0.032.
With G78A A87G the nonsense suppression was 0.294.
For G69U U71G, the nonsense suppression was no more than 0.026.
In the case of G78A G84A, the nonsense suppression is reported as 0.459.
G78A G84U showed a nonsense suppression of 0.0325.
U70C G78A gave a nonsense suppression of 0.0308.
C83U G86A showed a nonsense suppression of no more than 0.026.
For A74G C83G, the nonsense suppression was no more than 0.026.
Variant U76G C79G G88A has a nonsense suppression of no more than 0.026.
For G73U C81U, the nonsense suppression was 0.0263.
C81U showed a nonsense suppression of 1.16.
Variant U76A C80U has a nonsense suppression of 0.0419.
In the case of C81U G88U, the nonsense suppression is reported as 0.0501.
G78A G86A G88C gave a nonsense suppression of no more than 0.026.
G84C G85C gave a nonsense suppression of 0.0289.
G85U G88A showed a nonsense suppression of 0.0446.
For C82U, the nonsense suppression was 1.05.
Variant G78A C83U has a nonsense suppression of 0.0266.
With G78A C83A the nonsense suppression was no more than 0.026.
With C75G G78C C83A the nonsense suppression was no more than 0.026.
In the case of G78U G84A, the nonsense suppression is reported as 0.0428.
With G78A G85U the nonsense suppression was 0.0673.
For U76C, the nonsense suppression was 1.
U76A showed a nonsense suppression of no more than 0.026.
With C79A G84C the nonsense suppression was no more than 0.026.
In the case of C72U G78A, the nonsense suppression is reported as 0.0322.
G78U C83A gave a nonsense suppression of 0.0425.
Variant U70C A74G A87C has a nonsense suppression of no more than 0.026.
For A74G G84C, the nonsense suppression was no more than 0.026.
With C72G G73A the nonsense suppression was 0.0319.
Work on A74U C79U yielded a nonsense suppression of 0.0357.
For A74G C81G, the nonsense suppression was no more than 0.026.
In the case of U76A G85U, the nonsense suppression is reported as 0.0588.
Work on G73A A87U yielded a nonsense suppression of 0.0409.
C75A A87G showed a nonsense suppression of 0.839.
C75U G78C showed a nonsense suppression of 1.14.
Variant C75U G78A has a nonsense suppression of 0.9.
In the case of C72A G85C, the nonsense suppression is reported as no more than 0.026.
Work on G78A C79G yielded a nonsense suppression of 0.0629.
With C79G C82G the nonsense suppression was no more than 0.026.
For C72U G85U, the nonsense suppression was 0.0294.
For G73A C79U, the nonsense suppression was 0.207.
U71C C72G showed a nonsense suppression of no more than 0.026.
With C83U A87U the nonsense suppression was no more than 0.026.
C83U A87G gave a nonsense suppression of 0.0621.
Work on U76A C79G yielded a nonsense suppression of no more than 0.026.
U76A C79A gave a nonsense suppression of no more than 0.026.
Variant G73C C83A has a nonsense suppression of no more than 0.026.
C80A G86A gave a nonsense suppression of no more than 0.026.
With U70A C80U the nonsense suppression was no more than 0.026.
Variant U70A C80G has a nonsense suppression of no more than 0.026.
With G86C A87G the nonsense suppression was 0.0881.
U70C C75U showed a nonsense suppression of no more than 0.026.
Work on C83U yielded a nonsense suppression of 0.535.
In the case of U71G C72U, the nonsense suppression is reported as no more than 0.026.
C75A C82A gave a nonsense suppression of 0.217.
Work on C75A yielded a nonsense suppression of 0.996.
For C75G, the nonsense suppression was 1.04.
C75U showed a nonsense suppression of 0.972.
Work on A74U G78A yielded a nonsense suppression of 0.0557.
For C79U G86C, the nonsense suppression was 0.0687.
For C72U C80A A87C, the nonsense suppression was 0.714.
For G69U C72G, the nonsense suppression was no more than 0.026.
With A74C U76C G86A A89G the nonsense suppression was no more than 0.026.
With U70G C75U the nonsense suppression was no more than 0.026.
For C80U, the nonsense suppression was 0.697.
Work on A74G C75A G86C yielded a nonsense suppression of no more than 0.026.
C81G G88A showed a nonsense suppression of no more than 0.026.
With C77U C83A the nonsense suppression was no more than 0.026.
With C79U the nonsense suppression was 0.879.
G73C U76A showed a nonsense suppression of no more than 0.026.
For C81A A89C, the nonsense suppression was no more than 0.026.
In the case of G69C G88U, the nonsense suppression is reported as no more than 0.026.
C77A C81U showed a nonsense suppression of no more than 0.026.
Work on C81A A87U yielded a nonsense suppression of no more than 0.026.
G78U G85C showed a nonsense suppression of 0.0488.
In the case of G78C G85U, the nonsense suppression is reported as 0.232.
U76C A87G showed a nonsense suppression of 0.932.
With C80A C82U the nonsense suppression was no more than 0.026.
For C75A G85A, the nonsense suppression was 1.05.
In the case of G78A C81G, the nonsense suppression is reported as 0.0732.
Variant G73A G84C has a nonsense suppression of 0.361.
For G73A G84A, the nonsense suppression was 0.191.
C77U C79A C83A gave a nonsense suppression of no more than 0.026.
Variant G73A A89C has a nonsense suppression of 0.0768.
A74C C81U gave a nonsense suppression of no more than 0.026.
G86C gave a nonsense suppression of no more than 0.026.
For G69U G86C, the nonsense suppression was 0.17.
G73A U76A gave a nonsense suppression of 0.0803.
G73A U76C showed a nonsense suppression of 0.682.
In the case of C79A A87C, the nonsense suppression is reported as no more than 0.026.
For G84A G86U, the nonsense suppression was no more than 0.026.
With C75G G78C the nonsense suppression was 0.361.
Work on C80U G84A yielded a nonsense suppression of 0.125.
Work on U76C C81U yielded a nonsense suppression of 0.0575.
Variant C72G G88U has a nonsense suppression of no more than 0.026.
U71G A89U gave a nonsense suppression of no more than 0.026.
